Values after ≈ are worked out from the molar mass of the structure shown. Active and inactive are the calls of the source. The rule behind the calls is not given here.
How the values were obtained:
[1] = test system: Mycolicibacterium fortuitum; assay: Antibacterial activity against Mycobacterium fortuitum after 72 hrs; assay type: functional
Method in brief: (§1)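 Fast-growing mycobacteria obtained from NCTC; cultures grown on Columbia blood agar with 7% defibrinated horse blood at 37 °C for 72 h before MIC determination. Ethambutol and isoniazid served as positive controls.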

[2] = test system: Mycolicibacterium smegmatis; assay: Antibacterial activity against Mycobacterium smegmatis after 72 hrs; assay type: functional; method in brief: as §1
[3] = test system: Mycolicibacterium phlei; assay: Antibacterial activity against Mycobacterium phlei after 72 hrs; assay type: functional; method in brief: as §1
[4] = test system: Staphylococcus aureus; assay: Antibacterial activity against Staphylococcus aureus SA1199B overexpressing NorA efflux pump after 72 hrs; assay type: functional
[5] = test system: Staphylococcus aureus; assay: Antibacterial activity against tetracycline-effluxing Staphylococcus aureus XU212 after 72 hrs; assay type: functional; conditions: XU212, 72 h
Method in brief: (§2)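 S. aureus strains tested in a MIC assay; norfloxacin and oxacillin used as positive controls.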

[6] = test system: Staphylococcus aureus; assay: Antibacterial activity against Staphylococcus aureus EMRSA15 after 72 hrs; assay type: functional; conditions: EMRSA15, 72 h; method in brief: as §2
[7] = test system: Mycobacterium tuberculosis; assay: Effect on trxB2 RNA expression in Mycobacterium tuberculosis H37Rv ATCC 27294 at 2 to 10 ug/ml after 6 hrs by microarray analysis; assay type: functional, organism-based
Method in brief: (§3)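 H37Rv grown in 7H9 with 0.2% glycerol, 0.5% BSA fraction V, 0.05% Tween 80, 0.08% NaCl and 0.2% glucose to OD650 0.3. Treated with 2, 5 or 10 µg/mL compound, or matching DMSO, for 6 h. RNA isolated, labelled cDNA hybridised to microarrays. Predictive genes found by class prediction analysis.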

[8] = test system: Mycobacterium tuberculosis; assay: Effect on trxC RNA expression in Mycobacterium tuberculosis H37Rv ATCC 27294 at 2 to 10 ug/ml after 6 hrs by microarray analysis; assay type: functional, organism-based; method in brief: as §3
[9] = test system: Mycobacterium tuberculosis; assay: Upregulation of clpB RNA expression in Mycobacterium tuberculosis H37Rv ATCC 27294 at 2 to 10 ug/ml after 6 hrs by microarray analysis; assay type: functional, organism-based; method in brief: as §3
[10] = test system: Mycobacterium tuberculosis; assay: Upregulation of sigH RNA expression in Mycobacterium tuberculosis H37Rv ATCC 27294 at 2 to 10 ug/ml after 6 hrs by microarray analysis; assay type: functional, organism-based; method in brief: as §3
[11] = test system: Mycobacterium tuberculosis; assay: Upregulation of dnaJ RNA expression in Mycobacterium tuberculosis H37Rv ATCC 27294 at 2 to 10 ug/ml after 6 hrs by microarray analysis; assay type: functional, organism-based; method in brief: as §3
[12] = test system: Mycobacterium tuberculosis; assay: Upregulation of dnaK RNA expression in Mycobacterium tuberculosis H37Rv ATCC 27294 at 2 to 10 ug/ml after 6 hrs by microarray analysis; assay type: functional, organism-based; method in brief: as §3
[13] = test system: Mycobacterium tuberculosis; assay: Upregulation of hsp RNA expression in Mycobacterium tuberculosis H37Rv ATCC 27294 at 2 to 10 ug/ml after 6 hrs by microarray analysis; assay type: functional, organism-based; method in brief: as §3
[14] = test system: Mycobacterium tuberculosis; assay: Upregulation of Rv0331 RNA expression in Mycobacterium tuberculosis H37Rv ATCC 27294 at 2 to 10 ug/ml after 6 hrs by microarray analysis; assay type: functional, organism-based; method in brief: as §3
[15] = test system: Mycobacterium tuberculosis; assay: Upregulation of Rv3463 RNA expression in Mycobacterium tuberculosis H37Rv ATCC 27294 at 2 to 10 ug/ml after 6 hrs by microarray analysis; assay type: functional, organism-based; method in brief: as §3
[16] = test system: Mycobacterium tuberculosis; assay: Upregulation of Rv3054c RNA expression in Mycobacterium tuberculosis H37Rv ATCC 27294 at 2 to 10 ug/ml after 6 hrs by microarray analysis; assay type: functional, organism-based; method in brief: as §3
[17] = test system: Mycobacterium tuberculosis; assay: Upregulation of Rv1334 RNA expression in Mycobacterium tuberculosis H37Rv ATCC 27294 at 2 to 10 ug/ml after 6 hrs by microarray analysis; assay type: functional, organism-based; method in brief: as §3
[18] = test system: Mycobacterium tuberculosis; assay: Upregulation of Rv1335 RNA expression in Mycobacterium tuberculosis H37Rv ATCC 27294 at 2 to 10 ug/ml after 6 hrs by microarray analysis; assay type: functional, organism-based; method in brief: as §3
[19] = test system: Mycobacterium tuberculosis; assay: Antibacterial activity against Mycobacterium tuberculosis infected in GKO C57BL/6 mouse assessed as bacterial number in lung at 25 mg/kg/day administered 14 days postinfection via oral gavage for nine consecutive days measured on day 24 postinfection; assay type: functional
Method in brief: (§4)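 Female GKO C57BL/6 mice, 8–10 weeks old, infected by low-dose aerosol with M. tuberculosis Erdman (50–100 CFU uptake confirmed day 1). Daily oral gavage in 0.5% methyl cellulose from day 14 for nine consecutive days; isoniazid given at 25 mg/kg/day. Five mice per group, with untreated and pretreatment controls. Lung and spleen CFU log-transformed; one-way ANOVA with Tukey test.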

[20] = test system: Mycobacterium tuberculosis; assay: Antibacterial activity against Mycobacterium tuberculosis infected in GKO C57BL/6 mouse assessed as bacterial number in spleen at 25 mg/kg/day administered 14 days postinfection via oral gavage for nine consecutive days measured on day 24 postinfection; assay type: functional; method in brief: as §4

| SMILES | MIC [1] [µg/mL] | MIC [2] [µg/mL] | MIC [3] [µg/mL] | MIC [4] [µg/mL] | MIC [5] [µg/mL] | MIC [6] [µg/mL] | also measured |
| --- | --- | --- | --- | --- | --- | --- | --- |
| CSSc1ccccc1 | > 128 | 64 (≈ 410 µM) | > 128 | 128 (≈ 819 µM) | > 128 | > 128 | – |
| [O-][n+]1ccccc1SSc1cccc[n+]1[O-] [DIPYRITHIONE] | 16 (≈ 63.4 µM) | 16 (≈ 63.4 µM) | 16 (≈ 63.4 µM) | 1 (≈ 3.96 µM) | 1 (≈ 3.96 µM) | 0.5 (≈ 1.98 µM) | – |
| CC[C@@H](CO)NCCN[C@@H](CC)CO [ETHAMBUTOL] | 2 (≈ 9.79 µM) | 32 (≈ 157 µM) | 2 (≈ 9.79 µM) | – | – | – | – |
| Oc1cccc2cccnc12 | – | – | – | – | – | – | Activity [7]: Active; Activity [8]: Active; Activity [9]: Active; Activity [10]: Active; Activity [11]: Active; Activity [12]: Active; Activity [13]: Active; Activity [14]: Active; Activity [15]: Active; Activity [16]: Active; Activity [17]: Active; Activity [18]: Active |
| CSSc1cccs1 | > 128 | 64 (≈ 394 µM) | > 128 | 128 (≈ 789 µM) | > 128 | > 128 | – |
| NNC(=O)c1ccncc1 [ISONIAZID] | 0.25 (≈ 1.82 µM) | 0.25 (≈ 1.82 µM) | 128 (≈ 933 µM) | – | – | – | log10cfu [19]: 5.33; log10cfu [20]: 2.16 |
| CCn1cc(C(=O)O)c(=O)c2cc(F)c(N3CCNCC3)cc21 [NORFLOXACIN] | – | – | – | 32 (≈ 100 µM) | 16 (≈ 50.1 µM) | 0.5 (≈ 1.57 µM) | – |
